Measured values reported in ChEMBL document CHEMBL4622944 (Bioorg Med Chem Lett, 2020).
One block for each compound: values may come before it.

Key:
A549 = experiment: Antiproliferative activity against human A549 cells assessed as reduction in cell viability by MTT assay; format: functional, cell-based
HCT-116 [1] = experiment: Antiproliferative activity against human HCT116 cells assessed as reduction in cell viability by MTT assay; format: functional, cell-based
PC-3 = experiment: Antiproliferative activity against human PC3 cells assessed as reduction in cell viability by MTT assay; format: functional, cell-based
HCT-116 [2] = experiment: Induction of apoptosis in human HCT116 cells assessed as viable cells at 1 uM incubated for 24 hrs by annexin V FITC and propidium iodide staining based flow cytometry analysis (reference value: 80.9 %); format: functional; conditions: HCT-116, 24 h, read-out: Activity
HCT-116 [3] = experiment: Induction of apoptosis in human HCT116 cells assessed as early apoptotic cells at 1 uM incubated for 24 hrs by annexin V FITC and propidium iodide staining based flow cytometry analysis (reference value: 7.9%); format: functional
HCT-116 [4] = experiment: Induction of apoptosis in human HCT116 cells assessed as late apoptotic cells at 1 uM incubated for 24 hrs by annexin V FITC and propidium iodide staining based flow cytometry analysis (reference value: 11 %); format: functional
HCT-116 [5] = experiment: Induction of apoptosis in human HCT116 cells assessed as necrotic cells at 1 uM incubated for 24 hrs by annexin V FITC and propidium iodide staining based flow cytometry analysis (reference value: 0.2 %); format: functional
HCT-116 [6] = experiment: Induction of apoptosis in human HCT116 cells assessed as viable cells at 3 uM incubated for 24 hrs by annexin V FITC and propidium iodide staining based flow cytometry analysis (reference value: 80.9 %); format: functional; conditions: HCT-116, 24 h, read-out: Activity
HCT-116 [7] = experiment: Induction of apoptosis in human HCT116 cells assessed as early apoptotic cells at 3 uM incubated for 24 hrs by annexin V FITC and propidium iodide staining based flow cytometry analysis (reference value: 7.9 %); format: functional
HCT-116 [8] = experiment: Induction of apoptosis in human HCT116 cells assessed as late apoptotic cells at 3 uM incubated for 24 hrs by annexin V FITC and propidium iodide staining based flow cytometry analysis (reference value: 11 %); format: functional
HCT-116 [9] = experiment: Induction of apoptosis in human HCT116 cells assessed as necrotic cells at 3 uM incubated for 24 hrs by annexin V FITC and propidium iodide staining based flow cytometry analysis (reference value: 0.2 %); format: functional
HCT-116 [10] = experiment: Induction of apoptosis in human HCT116 cells assessed as viable cells at 9 uM incubated for 24 hrs by annexin V FITC and propidium iodide staining based flow cytometry analysis (reference value: 80.9 %); format: functional; conditions: HCT-116, 24 h, read-out: Activity
HCT-116 [11] = experiment: Induction of apoptosis in human HCT116 cells assessed as early apoptotic cells at 9 uM incubated for 24 hrs by annexin V FITC and propidium iodide staining based flow cytometry analysis (reference value: 7.9 %); format: functional
HCT-116 [12] = experiment: Induction of apoptosis in human HCT116 cells assessed as late apoptotic cells at 9 uM incubated for 24 hrs by annexin V FITC and propidium iodide staining based flow cytometry analysis (reference value: 11 %); format: functional
HCT-116 [13] = experiment: Induction of apoptosis in human HCT116 cells assessed as necrotic cells at 9 uM incubated for 24 hrs by annexin V FITC and propidium iodide staining based flow cytometry analysis (reference value: 0.2 %); format: functional
HCT-116 [14] = experiment: Inhibition of cell migration in human HCT116 cells assessed as inhibition of wound healing rate measured upto 48 hrs by phase contrast microscopy; format: functional, cell-based
Method in brief: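 Wound-healing scratch assay in HCT116 monolayers treated at 0.3 and 3 µM versus blank control. Phase-contrast images were taken at 0, 24 and 48 h, and the wound-healing rate was assessed.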

HCT-116 [15] = experiment: Induction of cell cycle arrest in human HCT116 cells assessed as G1 phase at 0.33 uM incubated for 24 hrs by annexin V and propidium iodide staining based flow cytometry analysis (reference value: 61.81 %); format: functional
Method in brief: (§1)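 HCT116 cells treated 24 h at 0.33, 1.0 or 9.0 µM alongside a non-treated control. Cells were fixed, stained with Annexin-V and propidium iodide, and DNA content was measured by flow cytometry. Percentages of cells in G1, S and G2 phases were quantified.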

HCT-116 [16] = experiment: Induction of cell cycle arrest in human HCT116 cells assessed as S phase at 0.33 uM incubated for 24 hrs by annexin V and propidium iodide staining based flow cytometry analysis (reference value: 16.08 %); format: functional; method in brief: as §1
HCT-116 [17] = experiment: Induction of cell cycle arrest in human HCT116 cells assessed as G2 phase at 0.33 uM incubated for 24 hrs by annexin V and propidium iodide staining based flow cytometry analysis (reference value: 22.11 %); format: functional; method in brief: as §1
HCT-116 [18] = experiment: Induction of cell cycle arrest in human HCT116 cells assessed as G1 phase at 1 uM incubated for 24 hrs by annexin V and propidium iodide staining based flow cytometry analysis (reference value: 61.81 %); format: functional; method in brief: as §1
HCT-116 [19] = experiment: Induction of cell cycle arrest in human HCT116 cells assessed as S phase at 1 uM incubated for 24 hrs by annexin V and propidium iodide staining based flow cytometry analysis (reference value: 16.08 %); format: functional; method in brief: as §1
HCT-116 [20] = experiment: Induction of cell cycle arrest in human HCT116 cells assessed as G2 phase at 1 uM incubated for 24 hrs by annexin V and propidium iodide staining based flow cytometry analysis (reference value: 22.11 %); format: functional; method in brief: as §1
HCT-116 [21] = experiment: Induction of cell cycle arrest in human HCT116 cells assessed as G1 phase at 9 uM incubated for 24 hrs by annexin V and propidium iodide staining based flow cytometry analysis (reference value: 61.81 %); format: functional; method in brief: as §1
HCT-116 [22] = experiment: Induction of cell cycle arrest in human HCT116 cells assessed as S phase at 9 uM incubated for 24 hrs by annexin V and propidium iodide staining based flow cytometry analysis (reference value: 16.08 %); format: functional; method in brief: as §1
HCT-116 [23] = experiment: Induction of cell cycle arrest in human HCT116 cells assessed as G2 phase at 9 uM incubated for 24 hrs by annexin V and propidium iodide staining based flow cytometry analysis (reference value: 22.11 %); format: functional; method in brief: as §1
HCT-116 [24] = experiment: Induction of apoptosis in human HCT116 cells incubated for 24 hrs by annexin V FITC and propidium iodide staining based flow cytometry analysis; format: functional, cell-based
HCT-116 [25] = experiment: Induction of apoptosis in human HCT116 cells assessed as total apoptotic cells at 9 uM incubated for 24 hrs by annexin V FITC and propidium iodide staining based flow cytometry analysis (reference value: 18.9%); format: functional

- IC50 (A549): 18.3 µM
- IC50 (HCT-116 [1]): 19.8 µM
- IC50 (PC-3): 13.2 µM
Structure (SMILES): Cn1c(=O)c(=O)n(C2CCCC2)c2nc(N/N=C/c3ccc(F)cc3F)ncc21

- IC50 (A549): 9.86 µM
- IC50 (HCT-116 [1]): 14 µM
- IC50 (PC-3): 16.3 µM
Structure (SMILES): Cn1c(=O)c(=O)n(C2CCCC2)c2nc(N/N=C/c3ccccc3Cl)ncc21

- IC50 (A549): 18.3 µM
- IC50 (HCT-116 [1]): 22.9 µM
- IC50 (PC-3): 17.5 µM
Structure (SMILES): COc1cc(/C=N/Nc2ncc3c(n2)n(C2CCCC2)c(=O)c(=O)n3C)cc(OC)c1OC

- IC50 (A549): 30.2 µM
- IC50 (HCT-116 [1]): 62.9 µM
- IC50 (PC-3): 39 µM
Structure (SMILES): Cc1ccc(/C=N/Nc2ncc3c(n2)n(C2CCCC2)c(=O)c(=O)n3C)cc1C

- IC50 (A549): > 100 µM
- IC50 (HCT-116 [1]): > 100 µM
- IC50 (PC-3): > 100 µM
Structure (SMILES): COc1ccc(/C=N/Nc2ncc3c(n2)n(C2CCCC2)c(=O)c(=O)n3C)c(OC)c1

- IC50 (A549): > 100 µM
- IC50 (HCT-116 [1]): 36.1 µM
- IC50 (PC-3): 26.2 µM
Structure (SMILES): COc1ccc(/C=N/Nc2ncc3c(n2)n(C2CCCC2)c(=O)c(=O)n3C)cc1

Second part, the compound before the results:

Structure (SMILES): Cn1c(=O)c(=O)n(C2CCCC2)c2nc(N/N=C/c3cc(C(F)(F)F)cc(C(F)(F)F)c3)ncc21
- IC50 (A549): 3.23 µM
- IC50 (HCT-116 [1]): 4.36 µM
- IC50 (PC-3): 8.2 µM
- viability at 1 µM (HCT-116 [2]): 78.1%
- Activity (HCT-116 [3]): 10.3%
- Activity (HCT-116 [4]): 11.1%
- Activity (HCT-116 [5]): 0.5%
- viability at 3 µM (HCT-116 [6]): 77.4%
- Activity (HCT-116 [7]): 10.2%
- Activity (HCT-116 [8]): 12.2%
- Activity (HCT-116 [9]): 0.2%
- viability at 9 µM (HCT-116 [10]): 61.3%
- Activity (HCT-116 [11]): 20.3%
- Activity (HCT-116 [12]): 18%
- Activity (HCT-116 [13]): 0.4%
- inhibition (HCT-116 [14]): Dose-dependent effect
- Activity (HCT-116 [15]): 62.69%
- Activity (HCT-116 [16]): 20%
- Activity (HCT-116 [17]): 17.31%
- Activity (HCT-116 [18]): 65.46%
- Activity (HCT-116 [19]): 16.56%
- Activity (HCT-116 [20]): 17.98%
- Activity (HCT-116 [21]): 67.2%
- Activity (HCT-116 [22]): 11.41%
- Activity (HCT-116 [23]): 21.39%
- Activity (HCT-116 [24]): Dose-dependent effect
- Activity (HCT-116 [25]): 38.3%

Structure (SMILES): Cn1c(=O)c(=O)n(C2CCCC2)c2nc(N/N=C/c3ccco3)ncc21
- IC50 (A549): > 100 µM
- IC50 (HCT-116 [1]): 78.7 µM
- IC50 (PC-3): 72.2 µM

Structure (SMILES): Cn1c(=O)c(=O)n(C2CCCC2)c2nc(N/N=C/c3ccccc3F)ncc21
- IC50 (A549): 31.2 µM
- IC50 (HCT-116 [1]): 20.7 µM
- IC50 (PC-3): 27.6 µM

Structure (SMILES): Cn1c(=O)c(=O)n(C2CCCC2)c2nc(N/N=C/c3ccc(O)c(F)c3)ncc21
- IC50 (A549): 97.8 µM
- IC50 (HCT-116 [1]): 59.3 µM
- IC50 (PC-3): 85.2 µM

Structure (SMILES): Cn1c(=O)c(=O)n(C2CCCC2)c2nc(N/N=C/c3ccc(C(F)(F)F)cc3)ncc21
- IC50 (A549): 40.6 µM
- IC50 (HCT-116 [1]): 29 µM
- IC50 (PC-3): 23.6 µM

Structure (SMILES): Cn1c(=O)c(=O)n(C2CCCC2)c2nc(N/N=C/c3ccccc3)ncc21
- IC50 (A549): > 100 µM
- IC50 (HCT-116 [1]): > 100 µM
- IC50 (PC-3): 48.2 µM

Structure (SMILES): Cc1cc(C)c(/C=N/Nc2ncc3c(n2)n(C2CCCC2)c(=O)c(=O)n3C)c(C)c1
- IC50 (A549): 12 µM
- IC50 (HCT-116 [1]): 7.92 µM
- IC50 (PC-3): 13.9 µM

Structure (SMILES): CSc1ccc(/C=N/Nc2ncc3c(n2)n(C2CCCC2)c(=O)c(=O)n3C)cc1
- IC50 (A549): 14.1 µM
- IC50 (HCT-116 [1]): 9.01 µM
- IC50 (PC-3): 21 µM
